Columns and labels:
Muscle tissue [1] = assay: Drug uptake in muscle of BALB/c nude mouse xenografted with human U87MG cells over expressing […] integrin at 0.148 MBq/0.1 mL after 60 mins by gamma counting in presence of 3 mg/kg c(RGDyk); format: ADME, organism-based, U-87MG ATCC; parameters: dose 3 mg/kg; settings: in vivo, 1 h
How it was run: (§1)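 Male BALB/c nude mice received 2 × 10^5 U87MG human glioma cells s.c. in the right shoulder, 11 days before tracer. Tracer was given by tail vein; blocking groups were co-injected with cold c(RGDyK) 3 mg/kg. Mice were killed at 60 min; organs and blood were weighed and gamma counted, and %ID/g was calculated. n = 8; Student's t-test.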

Stomach [2] = assay: Drug uptake in stomach of BALB/c nude mouse xenografted with human U87MG cells over expressing […] integrin at 0.148 MBq/0.1 mL, iv after 60 mins by gamma counting; format: ADME, organism-based, U-87MG ATCC; settings: in vivo, 1 h; how it was run: as §1
Blood [3] = assay: Drug uptake in blood of BALB/c nude mouse xenografted with human U87MG cells overexpressing […] integrin at 0.148 MBq/0.1 mL after 60 mins by gamma counting in presence of 3 mg/kg c(RGDyk); format: ADME, organism-based, U-87MG ATCC; parameters: dose 3 mg/kg; settings: in vivo, 1 h; how it was run: as §1
Kidney [4] = assay: Drug uptake in kidney of BALB/c nude mouse xenografted with human U87MG cells over expressing […] integrin at 0.148 MBq/0.1 mL, iv after 60 mins by gamma counting; format: ADME, organism-based, U-87MG ATCC; settings: in vivo, 1 h; how it was run: as §1
Pancreas [5] = assay: Drug uptake in pancreas of BALB/c nude mouse xenografted with human U87MG cells over expressing […] integrin at 0.148 MBq/0.1 mL after 60 mins by gamma counting in presence of 3 mg/kg c(RGDyk); format: ADME, organism-based, U-87MG ATCC; parameters: dose 3 mg/kg; settings: in vivo, 1 h; how it was run: as §1
Bone [6] = assay: Drug uptake in bone of BALB/c nude mouse xenografted with human U87MG cells over expressing […] integrin at 0.148 MBq/0.1 mL after 60 mins by gamma counting in presence of 3 mg/kg c(RGDyk); format: ADME, organism-based, Bone element, U-87MG ATCC; parameters: dose 3 mg/kg; settings: in vivo, 1 h; how it was run: as §1
Lung [7] = assay: Drug uptake in lung of BALB/c nude mouse xenografted with human U87MG cells over expressing […] integrin at 0.148 MBq/0.1 mL after 60 mins by gamma counting in presence of 3 mg/kg c(RGDyk); format: ADME, organism-based, U-87MG ATCC; parameters: dose 3 mg/kg; settings: in vivo, 1 h; how it was run: as §1
Stomach [8] = assay: Drug uptake in stomach of BALB/c nude mouse xenografted with human U87MG cells over expressing […] integrin at 0.148 MBq/0.1 mL after 60 mins by gamma counting in presence of 3 mg/kg c(RGDyk); format: ADME, organism-based, U-87MG ATCC; parameters: dose 3 mg/kg; settings: in vivo, 1 h; how it was run: as §1
Lung [9] = assay: Drug uptake in lung of BALB/c nude mouse xenografted with human U87MG cells over expressing […] integrin at 0.148 MBq/0.1 mL, iv after 60 mins by gamma counting; format: ADME, organism-based, U-87MG ATCC; settings: in vivo, 1 h; how it was run: as §1
Kidney [10] = assay: Drug uptake in kidney of BALB/c nude mouse xenografted with human U87MG cells over expressing […] integrin at 0.148 MBq/0.1 mL after 60 mins by gamma counting in presence of 3 mg/kg c(RGDyk); format: ADME, organism-based, U-87MG ATCC; parameters: dose 3 mg/kg; settings: in vivo, 1 h; how it was run: as §1
[11] = Drug uptake in human U87MG cells overexpressing alphavbeta3 integrin xenografted in BALB/c nude mouse tumor at 11.1 MBq/0.1 mL after 2 hrs by PET/CT imaging in presence of 3 mg/kg c(RGDyk); settings: in vivo
[12] = Drug uptake in human U87MG cells over expressing […] integrin xenografted in BALB/c nude mouse tumor at 11.1 MBq/0.1 mL, iv after 2 hrs by PET/CT imaging; format: ADME, organism-based, Neoplasm, U-87MG ATCC; settings: in vivo
How it was run: (§2)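 Glioma-xenografted BALB/c nude mice were injected by tail vein; inhibition groups were co-injected with cold c(RGDyK) 3 mg/kg. Under 2% isoflurane, dynamic small-animal PET/CT was acquired at 1 and 2 h, with decay-corrected images. SUV = tissue activity concentration (MBq/mL) / (injected dose (MBq) / body weight (g)). Normal tissue reference was the left shoulder.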

Spleen [13] = assay: Drug uptake in spleen of BALB/c nude mouse xenografted with human U87MG cells over expressing […] integrin at 0.148 MBq/0.1 mL, iv after 60 mins by gamma counting; format: ADME, organism-based, U-87MG ATCC; settings: in vivo, 1 h; how it was run: as §1
[14] = Chemical stability of the compound after 4 hrs by ITLC-SG analysis; format: physicochemical
How it was run: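 After Al18F labeling (pH 4 sodium acetate buffer, 110 °C, 10 min), stability of the labeled conjugate was followed in the labeling medium at room temperature for 240 min. Decomposition was checked by ITLC-SG; unbound [18F]AlF stays at the origin, the labeled peptide runs to the solvent front.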

Muscle tissue [15] = assay: Drug uptake in muscle of BALB/c nude mouse xenografted with human U87MG cells over expressing […] integrin at 0.148 MBq/0.1 mL, iv after 60 mins by gamma counting; format: ADME, organism-based, U-87MG ATCC; settings: in vivo, 1 h; how it was run: as §1
Intestine [16] = assay: Drug uptake in intestine of BALB/c nude mouse xenografted with human U87MG cells over expressing […] integrin at 0.148 MBq/0.1 mL, iv after 60 mins by gamma counting; format: ADME, organism-based, U-87MG ATCC; settings: in vivo, 1 h; how it was run: as §1
Pancreas [17] = assay: Drug uptake in pancreas of BALB/c nude mouse xenografted with human U87MG cells over expressing […] integrin at 0.148 MBq/0.1 mL, iv after 60 mins by gamma counting; format: ADME, organism-based, U-87MG ATCC; settings: in vivo, 1 h; how it was run: as §1
Bone [18] = assay: Drug uptake in bone of BALB/c nude mouse xenografted with human U87MG cells over expressing […] integrin at 0.148 MBq/0.1 mL, iv after 60 mins by gamma counting; format: ADME, organism-based, Bone element, U-87MG ATCC; settings: in vivo, 1 h; how it was run: as §1
Spleen [19] = assay: Drug uptake in spleen of BALB/c nude mouse xenografted with human U87MG cells over expressing […] integrin at 0.148 MBq/0.1 mL after 60 mins by gamma counting in presence of 3 mg/kg c(RGDyk); format: ADME, organism-based, U-87MG ATCC; parameters: dose 3 mg/kg; settings: in vivo, 1 h; how it was run: as §1
[20] = Drug uptake in human U87MG cells over expressing […] integrin xenografted in BALB/c nude mouse tumor at 11.1 MBq/0.1 mL, iv after 1 hr by PET/CT imaging; format: ADME, organism-based, Neoplasm, U-87MG ATCC; settings: in vivo; how it was run: as §2
[21] = Drug uptake in human U87MG cells overexpressing […] integrin xenografted in BALB/c nude mouse tumor at 11.1 MBq/0.1 mL after 1 hr by PET/CT imaging in presence of 3 mg/kg c(RGDyk); format: ADME, organism-based, Neoplasm, U-87MG ATCC; parameters: dose 3 mg/kg; settings: in vivo; how it was run: as §2
Heart [22] = assay: Drug uptake in heart of BALB/c nude mouse xenografted with human U87MG cells over expressing […] integrin at 0.148 MBq/0.1 mL, iv after 60 mins by gamma counting; format: ADME, organism-based, U-87MG ATCC; settings: in vivo, 1 h; how it was run: as §1
Intestine [23] = assay: Drug uptake in intestine of BALB/c nude mouse xenografted with human U87MG cells over expressing […] integrin at 0.148 MBq/0.1 mL after 60 mins by gamma counting in presence of 3 mg/kg c(RGDyk); format: ADME, organism-based, U-87MG ATCC; parameters: dose 3 mg/kg; settings: in vivo, 1 h; how it was run: as §1
Urinary bladder = assay: Drug uptake in bladder of BALB/c nude mouse xenografted with human U87MG cells over expressing […] integrin at 11.1 MBq/0.1 mL, iv after 1 to 2 hrs by PET/CT imaging; format: ADME, organism-based, U-87MG ATCC; settings: in vivo; how it was run: as §2
Liver [24] = assay: Drug uptake in liver of BALB/c nude mouse xenografted with human U87MG cells over expressing […] integrin at 0.148 MBq/0.1 mL after 60 mins by gamma counting in presence of 3 mg/kg c(RGDyk); format: ADME, organism-based, U-87MG ATCC; parameters: dose 3 mg/kg; settings: in vivo, 1 h; how it was run: as §1
[25] = Drug uptake in human U87MG cells over expressing […] integrin xenografted BALB/c nude mouse tumor at 0.148 MBq/0.1 mL, iv after 60 mins by gamma counting; format: ADME, organism-based, Neoplasm, U-87MG ATCC; settings: in vivo, 1 h; how it was run: as §1
Heart [26] = assay: Drug uptake in heart of BALB/c nude mouse xenografted with human U87MG cells over expressing […] integrin at 0.148 MBq/0.1 mL after 60 mins by gamma counting in presence of 3 mg/kg c(RGDyk); format: ADME, organism-based, U-87MG ATCC; parameters: dose 3 mg/kg; settings: in vivo, 1 h; how it was run: as §1
Blood [27] = assay: Drug uptake in blood of BALB/c nude mouse xenografted with human U87MG cells over expressing […] integrin at 0.148 MBq/0.1 mL, iv after 60 mins by gamma counting; format: ADME, organism-based, U-87MG ATCC; settings: in vivo, 1 h; how it was run: as §1
Liver [28] = assay: Drug uptake in liver of BALB/c nude mouse xenografted with human U87MG cells over expressing […] integrin at 0.148 MBq/0.1 mL, iv after 60 mins by gamma counting; format: ADME, organism-based, U-87MG ATCC; settings: in vivo, 1 h; how it was run: as §1
[29] = Stability of the compound in human serum for 4 hrs by ITLC-SG analysis; format: ADME, cell-free
How it was run: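 Labeled conjugate was incubated in human serum at 37 °C for 240 min. Decomposition was checked by ITLC-SG; unbound [18F]AlF stays at the origin, the labeled peptide runs to the solvent front.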

[30] = Drug uptake in human U87MG cells over expressing […] integrin xenografted in BALB/c nude mouse tumor at 0.148 MBq/0.1 mL after 1 hr by gamma counting in presence of 3 mg/kg c(RGDyk); format: ADME, organism-based, Neoplasm, U-87MG ATCC; parameters: dose 3 mg/kg; settings: in vivo; how it was run: as §1

N=C(N)NCCC[C@@H]1NC(=O)[C@H](CCCCNC(=S)Nc2ccc(CN3CCN4CCN(CC3)CC(=O)[O][Al]([18F])[O]C(=O)C4)cc2)NC(=O)[C@@H](Cc2ccc(O)cc2)NC(=O)[C@H](CC(=O)O)NC(=O)CNC1=O
7.42: SUV [20]
Active: Drug uptake (Stomach [2]) | Drug uptake (Kidney [4]) | Drug uptake (Lung [9]) | Drug uptake (Spleen [13]) | Drug uptake (Muscle tissue [15]) | Drug uptake (Intestine [16]) | Drug uptake (Pancreas [17]) | Drug uptake (Bone [18]) | Drug uptake (Heart [22]) | Drug uptake (Urinary bladder) | Drug uptake (Blood [27]) | Drug uptake (Liver [28])
1.33 % ID/g: Drug uptake [30]
0.72: SUV [21]
3.77: SUV [12]
4.41 % ID/g: Drug uptake [25]
0.42: SUV [11]
Not Active: Drug uptake (Muscle tissue [1]) | Drug uptake (Blood [3]) | Drug uptake (Pancreas [5]) | Drug uptake (Bone [6]) | Drug uptake (Lung [7]) | Drug uptake (Stomach [8]) | Drug uptake (Kidney [10]) | Drug uptake (Spleen [19]) | Drug uptake (Intestine [23]) | Drug uptake (Liver [24]) | Drug uptake (Heart [26])
> 95%: remaining at 4 h [14] | remaining at 4 h [29]

From ChEMBL document CHEMBL2150968, “Development of a bifunctional chelating agent containing isothiocyanate residue for one step F-18 labeling of peptides and application for RGD labeling” (Bioorg Med Chem, 2012)
